# Compound activity (PubChem BioAssay)
# The full list was thinned out, with hits kept by preference.
# T cruzi growth-1: inhibitors of T. cruzi proliferation. inhibition, % at 8.34 µM. T. cruzi beta-gal in NIH3T3, GalScreen luminescence, 90 h. 77,000 compounds, 5.9% hits. AID 624255;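 active means mean inhibition above about 93%, with at least 55% of replicates each passing it, limit read from the data, passing the limit was not always enough; inconclusive means only one of those two conditions holds; inactive means neither condition holds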
# IDH1 mut inh: IDH1 R132H (human) inhibition. O75874. inhibition, % at 10 µM. IDH1 R132H reductase, diaphorase/resazurin fluorescence, 60 min. 70,000 compounds, 0.18% hits; in the data active means inhibition above about 34%; inconclusive means no clear call, values can overlap the other calls; inactive means below about 11%;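 further: 0% = DMSO and 100% = no enzyme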
# GASC1 inh: blocks human GASC-1 (KDM4C) demethylase activity. Q9H3R0. GST-KDM4C 2-372, H3K9me3 peptide, LANCE TR-FRET. inhibition, % at 12.5 µM. 96,000 compounds, 0.15% hits. AID 720574;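 active means mean replicate inhibition above about 25%, with at least 55% of replicates also reaching it, limit read from the data, passing the limit was not always enough; inconclusive means only one of those two conditions met; inactive means neither condition met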
# Target sequence (Q9H3R0 2-372 limits assumed): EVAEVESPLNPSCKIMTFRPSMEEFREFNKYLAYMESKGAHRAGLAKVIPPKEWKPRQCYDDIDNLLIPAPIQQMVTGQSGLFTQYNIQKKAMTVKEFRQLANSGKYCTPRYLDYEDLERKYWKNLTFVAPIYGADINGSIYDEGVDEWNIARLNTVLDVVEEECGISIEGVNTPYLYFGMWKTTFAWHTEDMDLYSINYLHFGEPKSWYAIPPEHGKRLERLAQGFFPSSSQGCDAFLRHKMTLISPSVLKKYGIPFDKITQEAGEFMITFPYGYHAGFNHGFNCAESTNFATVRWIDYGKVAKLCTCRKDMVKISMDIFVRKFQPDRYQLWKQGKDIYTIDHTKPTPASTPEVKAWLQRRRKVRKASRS
#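 reagent = H3K9me3 peptide substrate, Fe(II), 2-oxoglutarate | system = GST-tagged GASC-1 (JMJD2C) catalytic fragment, aa 2-372 | amount = enzyme final amount 10 nM | read-out = Fall in 671/618 emission ratio as inhibition | medium = HEPES buffer, pH 7.5, plus ascorbate | schedule = 30 min reaction, 60 min detection, RT | measured by = LANCE TR-FRET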
# T cruzi growth-2: Trypanosoma cruzi proliferation inhibition; T. cruzi beta-gal in NIH3T3, GalScreen luminescence, 90 h; 5,600 compounds, 72% hits; inhibition, % at 8.35 µM; shares compounds with T cruzi growth-1;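 active means mean replicate inhibition above about 95% and at least 55% of replicates individually reaching it, limit read from the data; inconclusive means only one of the two criteria is met; inactive means neither criterion is met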
# T cruzi growth-3: blocks T. cruzi growth in NIH3T3 host cells. 5,600 compounds, 21% hits. T. cruzi beta-gal in NIH3T3, GalScreen luminescence, 90 h. shares compounds with T cruzi growth-1. AID 651740. inhibition, % at 2.09 µM;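 active means mean inhibition above about 95%, with at least 55% of replicates also reaching it, limit read from the data; inconclusive means meets just one of the two conditions; inactive means meets neither condition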;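 further: plate controls were neutral control median for no effect and positive control median for full effect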
# 3T3 cytotox: kills mouse NIH/3T3 fibroblasts; shares compounds with T cruzi growth-1; NIH/3T3 viability, CellTiter-Glo ATP luminescence, 90 h; cytotoxicity (signal decrease), % at 8.35 µM; 5,600 compounds, 14% hits;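 active means mean signal decrease across replicates above about 35% based on untreated-well scatter, with enough replicates individually passing, limit read from the data; inconclusive means no rule stated though some were filed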;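 further: 0% = median of neutral control wells and 100% = median of positive control wells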
# NIH3T3 tox 2: NIH/3T3 (mouse) viability loss | shares compounds with T cruzi growth-1 | NIH/3T3 viability, CellTiter-Glo ATP luminescence, 90 h | inhibition, % at 24.9 µM | 5,600 compounds, 56% hits | AID 651744;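 active means mean loss of cell viability signal at or above a set limit, and enough replicates individually reaching it; inconclusive means meets only the mean limit or only the replicate share; inactive means meets neither condition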;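 further: 0% = median of neutral control wells and 100% = median of positive control wells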
# The depositor's hits bear a star; ? = inconclusive; · = no result given.
SMILES,T cruzi growth-1,IDH1 mut inh,GASC1 inh,T cruzi growth-2,T cruzi growth-3,3T3 cytotox,NIH3T3 tox 2
O=C(C[C@H]1C[C@H]2c3cc(NC(=O)C4CCC4)ccc3O[C@H]2[C@H](CO)O1)NCc1ccccn1,4.1,0.2,-0.1,·,·,·,·
COc1ccc(NC(=O)Nc2ccc3c(c2)C(=O)N([C@H](C)CO)C[C@H](C)[C@H](CN(C)Cc2ccc(Cl)c(Cl)c2)OCCCC[C@@H](C)O3)cc1,120.9*,·,-1.7,103.6*,107.3*,6.0,-1.2
O=C(Nc1cccc(Cl)c1)N1C[C@@H]2[C@H](c3ccccc31)[C@@H](CO)N2Cc1ccccc1Cl,81.1,·,-2.7,·,·,·,·
C[C@@H]1CN([C@@H](C)CO)C(=O)Cc2cc(NC(=O)Nc3cccc4ccccc34)ccc2O[C@@H]1CN(C)Cc1ccc(-c2ccccc2)cc1,103.5*,·,-3.4,108.3*,75.3,23.0,?
C[C@@H]1CCCCO[C@H](CN(C)Cc2ccncc2)[C@H](C)CN([C@@H](C)CO)C(=O)c2cc(NS(=O)(=O)c3cccs3)ccc2O1,16.9,12.2,0.2,·,·,·,·
N#Cc1cccc(-c2ccc([C@H]3[C@@H](CO)N4CCCCN(C(=O)Nc5ccccc5)C[C@@H]34)cc2)c1,111.2*,·,-1.7,108.4*,71.0,20.8,16.4
COCC(=O)N1CC[C@@H]2[C@@H](CO)N(C)c3ccc(-c4ccccc4)cc3[C@@H]21,97.8*,·,3.6,104.1*,56.3,-26.6,-19.7
COc1ccc(S(=O)(=O)N(C)C[C@@H]2Oc3c(NC(=O)c4nc5ccccc5s4)cccc3C(=O)N([C@H](C)CO)C[C@@H]2C)cc1,112.0*,-0.8,-4.4,98.7*,110.7*,37.9*,51.0*
CC(=O)N(C)C[C@H]1Oc2cc(-c3ccc(F)cc3)ccc2S(=O)(=O)N([C@H](C)CO)C[C@@H]1C,42.4,3.2,-1.9,·,·,·,·
C[C@@H]1CN([C@@H](C)CO)S(=O)(=O)c2ccc(C#Cc3ccccc3)cc2O[C@H]1CN(C)C(=O)Nc1ccccc1,122.8*,5.3,-0.4,97.7*,108.1*,39.5*,35.5*
O=C(c1ccccc1F)N1CC2(C1)[C@@H](c1ccccc1)[C@H](CO)N2CC1CC1,·,·,-1.1,·,·,·,·
CCCNC(=O)N1C[C@@H](O)COC[C@@H]2O[C@H](CC(=O)N3CCCCC3)CC[C@H]21,41.4,·,-1.4,·,·,·,·
CCC(=O)Nc1ccc2c(c1)OC[C@H](C)N(Cc1cccnc1)C[C@@H](C)[C@@H](OC)CN(C)C2=O,74.8,0.0,-1.8,·,·,·,·
O=C(C[C@H]1CC[C@H](NC(=O)C2CCC2)[C@H](CO)O1)Nc1nccs1,12.1,0.0,0.8,·,·,·,·
O=C(C[C@H]1C=C[C@H](NC(=O)c2cnccn2)[C@H](CO)O1)NCc1ccccc1F,-4.7,0.3,0.3,·,·,·,·
C[C@@H]1CN([C@H](C)CO)C(=O)c2cc(C#Cc3ccccn3)cnc2O[C@@H]1CN(C)Cc1cncnc1,77.7,-0.1,3.3,·,·,·,·
COc1ccc(S(=O)(=O)N2CCCCN3[C@H](CO)[C@H](c4ccc(C5=CCCC5)cc4)[C@H]3C2)cc1,93.8,·,-1.0,·,·,·,·
C[C@@H]1CCCCO[C@@H](CN(C)S(=O)(=O)c2ccc(Cl)cc2)[C@@H](C)CN([C@H](C)CO)C(=O)c2cc(NC(=O)Nc3ccc4c(c3)OCO4)ccc2O1,71.5,·,0.7,·,·,·,·
O=C(c1ccc2c(c1)OCO2)N1CC[C@@H]2[C@@H](CO)Nc3ccc(C#Cc4ccccc4)cc3[C@@H]21,96.0,·,-0.2,·,·,·,·
CC(C)NC(=O)Nc1ccc2c(c1)C(=O)N([C@@H](C)CO)C[C@@H](C)[C@@H](CN(C)C(=O)Nc1ccccc1)OCCCC[C@H](C)O2,36.2,0.8,-0.4,·,·,·,·
C[C@H]1CN([C@@H](C)CO)S(=O)(=O)c2ccc(-c3ccncc3)cc2O[C@@H]1CN(C)Cc1ccccn1,117.4*,·,-2.0,102.9*,99.5*,33.1,85.5*
C[C@H](CO)N1C[C@H](C)[C@H](CN(C)S(=O)(=O)c2ccc(F)cc2)Oc2cc(C3=CCCC3)ccc2S1(=O)=O,117.8*,-0.4,-1.1,107.7*,77.7,37.0*,24.0*
O=C(CC1CC1)N[C@@H]1CC[C@H](CCNS(=O)(=O)c2ccc(F)cc2)O[C@H]1CO,13.2,0.0,3.2,·,·,·,·
C[C@@H]1CN([C@@H](C)CO)C(=O)c2cc(NC(=O)Nc3cccc4ccccc34)ccc2O[C@H]1CN(C)C,34.8,-11.6,1.8,·,·,·,·
C[C@H]1CCCCO[C@@H](CN(C)Cc2ccncc2)[C@@H](C)CN([C@@H](C)CO)C(=O)c2cc(NS(=O)(=O)c3cccs3)ccc2O1,31.6,6.3,0.3,·,·,·,·
SMILES,T cruzi growth-1,IDH1 mut inh,GASC1 inh,T cruzi growth-2,T cruzi growth-3,3T3 cytotox,NIH3T3 tox 2
COc1ccc(NC(=O)N(C)C[C@H]2OCCCC[C@H](C)Oc3ccc(NC(=O)Cc4ccccc4)cc3C(=O)N([C@@H](C)CO)C[C@@H]2C)cc1,0.4,·,0.1,·,·,·,·
CC(C)NC[C@@H]1[C@@H](c2ccc(C3=CCCCC3)cc2)[C@H](CO)N1C(=O)NC(C)C,?,·,1.3,101.5*,78.9,-2.0,105.3*
CCCC#Cc1ccc2c(c1)O[C@@H](CN(C)Cc1ccncc1)[C@@H](C)CN([C@H](C)CO)S2(=O)=O,113.8*,0.2,5.8,104.8*,90.0,31.5,-1.7
O=C(c1ccc(F)cc1)N1CCCCN2[C@H](CO)[C@H](c3ccc(-c4ccccc4)cc3)[C@@H]2C1,-20.1,·,-0.3,·,·,·,·
CCSc1ncc(Cl)c(C(=O)Nc2sc3c(c2C(=O)NCC2CCCO2)CCCC3)n1 (configuration not stated),·,0.2,·,·,·,·,·
C[C@H](CO)N1C[C@H](C)[C@@H](CN(C)S(=O)(=O)c2ccc(C(F)(F)F)cc2)OCc2ccccc2-c2ccccc2C1=O,101.7*,0.5,-1.6,102.0*,79.1,27.5,54.0*
C[C@@H]1CN([C@@H](C)CO)S(=O)(=O)c2ccc(C#CCN(C)C)cc2O[C@H]1CN(C)C(=O)Nc1ccccc1F,-112.8,0.3,-0.7,·,·,·,·
CC(C)CC#Cc1cnc2c(c1)C(=O)N([C@@H](C)CO)C[C@@H](C)[C@@H](CN(C)C(=O)Nc1cc(F)ccc1F)O2,?,·,-1.3,103.6*,42.1,36.1*,73.5*
Cc1ccccc1S(=O)(=O)N1CC[C@@H]2[C@@H](CO)N(C)c3ccc(Br)cc3[C@@H]21,?,·,1.7,99.9*,34.8,-1.9,106.0*
O=C(NCCN1CCCC1)[C@H]1[C@H](CO)[C@H]2Cn3c(cccc3=O)[C@H]2N1C(=O)c1ccccc1,27.5,·,1.6,·,·,·,·
O=C(C1CCC1)N1CCCCN2[C@H](CO)[C@@H](c3ccc(-c4cccc(F)c4)cc3)[C@H]2C1,37.4,·,·,·,·,·,·
COc1ccc([N+](=O)[O-])cc1NC(=O)c1ccccc1OCC(=O)Nc1cccc(C)c1,·,0.0,·,·,·,·,·
